# An excerpt weighted towards active compounds, which were near 0.41% of everything screened.
# TNAP act hi DEA = activators of human TNAP at high phosphate acceptor concentration; P05186; purified TNAP, CDP-star luminescence, 1 M DEA, 30 min; stronger effect = higher value; 0 = EDTA background, 1 = DMSO-only activity; activation factor at 20 µM; 200,000 tested, under 10 active; AID 1136;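 active = activation factor at least 2 at 20 µM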
# Target sequence (P05186 whole entry, looked up): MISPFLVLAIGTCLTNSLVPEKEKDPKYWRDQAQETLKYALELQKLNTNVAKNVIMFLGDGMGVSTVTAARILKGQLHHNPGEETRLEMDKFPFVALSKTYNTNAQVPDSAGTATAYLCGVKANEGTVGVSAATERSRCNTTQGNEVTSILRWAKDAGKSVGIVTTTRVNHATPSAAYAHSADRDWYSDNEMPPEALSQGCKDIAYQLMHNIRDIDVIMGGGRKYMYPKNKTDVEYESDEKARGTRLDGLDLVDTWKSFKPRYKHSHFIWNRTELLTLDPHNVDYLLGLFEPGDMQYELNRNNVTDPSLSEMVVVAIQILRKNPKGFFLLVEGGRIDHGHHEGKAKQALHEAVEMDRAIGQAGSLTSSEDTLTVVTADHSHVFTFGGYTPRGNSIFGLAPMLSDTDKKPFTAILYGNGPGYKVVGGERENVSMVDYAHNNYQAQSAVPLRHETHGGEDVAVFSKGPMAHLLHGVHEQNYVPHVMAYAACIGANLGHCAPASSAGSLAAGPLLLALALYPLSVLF
#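 Control set: EDTA negative control, DMSO positive control / Assay system: human TNAP / Quantity: TNAP 1/800 final / Evaluation: TNAP activation factor scaled between EDTA and DMSO control wells / Measured by: luminescent substrate turnover signal / Compound dosing: one dose, 20 µM / Times: 30 min enzyme reaction at room temperature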
# TNAP inh hi DEA = TNAP (human) inhibition, high acceptor. purified TNAP, CDP-star luminescence, 1 M DEA. P05186. 200,000 tested, 0.03% active. inhibition, % at 20 µM;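 active = over 50% inhibition of tissue-nonspecific alkaline phosphatase at 20 µM in the single-dose screen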;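 also: plate controls were DMSO wells for no effect and EDTA-quenched wells as full inhibition for full effect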
# TNAP inh no acc = blocks human TNAP activity with no phosphate acceptor present; 200,000 tested, 0.26% active; inhibition, % at 20 µM; purified TNAP, CDP-star luminescence, 30 min; P05186;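 active = tissue-nonspecific alkaline phosphatase inhibition above about 50% at 20 µM in the single-dose screen, limit read from the data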;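 also: 0% = DMSO negative control and 100% = EDTA positive control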
# ABCG2 inh = inhibitors of human ABCG2 transporter, ABCB1 counter-screen; inhibition, % at 6.6 µM; 190,000 tested, 0.1% active; Q9UNQ0; IgMXP3 cells, JC-1 efflux, flow cytometry; AID 1325;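 active = inhibition above 80%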;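 also: 0% = DMSO and 100% = nicardipine control wells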
#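 Incubation: cells with compound and JC-1, 10 min at 25 °C, rotating, no wash / Test system: IgMXP3 (ABCG2) plus far-red-tagged CCRF-Adr (ABCB1) cells / Compound dosing: one concentration, 6.6 µM final / Also added: JC-1 fluorescent substrate / Evaluation: efflux inhibition in percent versus controls / Detection: flow cytometry, 530 nm JC-1 signal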
# ABCB1 inh = human ABCB1 inhibition, ABCG2 as counter-screen. CCRF-Adr cells, JC-1 efflux, flow cytometry. inhibition, % at 6.6 µM. 190,000 tested, 0.067% active. AID 1326; in the data active = inhibition above about 40%;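 also: 0% = vehicle and 100% = reference inhibitor; higher value means more JC-1 retained so stronger ABCB1 efflux block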
# ABCB1 single pt = inhibits human ABCB1 efflux, confirmed at single point | AID 1451 | CCRF-Adr cells, JC-1 efflux, flow cytometry | inhibition, % at 6.6 µM | shares compounds with ABCG2 inh | 270 tested, 7% active;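 active = inhibition of pump activity above 50%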;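 also: 0% = DMSO and 100% = nicardipine full pump inhibition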
# ABCG2 single pt = inhibits human ABCG2 efflux, confirmed at single point | shares compounds with ABCG2 inh | IgMXP3 cells, JC-1 efflux, flow cytometry | inhibition, % at 6.6 µM | 270 tested, 6% active | AID 1453;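 active = inhibition above 50%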;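 also: 0% = DMSO wells and 100% = nicardipine pump inhibitor wells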
# IgMXP3 autofluor = counter-screen for ABCG2 inhibitors: compound fluorescence in IgMXP3 cells | shares compounds with ABCG2 inh | compound autofluorescence 488/530 nm, flow; stronger effect = higher value | fluorescence at 6.6 µM | 270 tested, 30% active;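 active = fluorescence in ABCG2-expressing cells above the plate's control-well mean plus 3 SD, cut at about 15 in these data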;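 also: median cell fluorescence with compound minus that of DMSO-treated control cells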
# CCRF-Adr fluor = counter-screen for ABCB1 inhibitors: compound fluorescence in CCRF-Adr cells | shares compounds with ABCG2 inh | compound autofluorescence 488/530 nm, flow cytometry; stronger effect = higher value | fluorescence at 6.6 µM | 270 tested, 30% active;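 active = fluorescence beyond the plate control mean plus 3 SD, with a fluorescence-to-maximum score over 2, cut at about 25 in these data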
# * hit, by the source's call; i = inactive; / = no result shown; + = active, no number.
SMILES,TNAP act hi DEA,TNAP inh hi DEA,TNAP inh no acc,ABCG2 inh,ABCB1 inh,ABCB1 single pt,ABCG2 single pt,IgMXP3 autofluor,CCRF-Adr fluor
Cc1ccc(/C=C2\SC(=S)N(/N=C/c3cc([N+](=O)[O-])ccc3O)C2=O)o1,0.8,23,36,-6,-2,/,/,/,/
CCN1/C(=C/C=C/c2oc3ccc4ccccc4c3[n+]2CC)Oc2ccc3ccccc3c21,2*,-96,i,184*,24,69*,-37,546*,228*
CC(C)OC(=O)c1cc2c(=O)[nH]c(C(Cl)(Cl)Cl)nc2o1,1,4,5,-2,-1,/,/,/,/
CCOc1nc(NCCO)nc(Nc2ccc([N+](=O)[O-])cc2)n1,1,4,-10,68,2,-1,34,-1.4,-0.59
COc1ccc2cc(C(=O)OC(C)C)sc(=O)c2c1OC,1,-4,3,87*,2,1,60*,-1.9,-3.8
O=C(O)CCS(=O)(=O)c1ccccc1Cl,1,-2,-8,1,1,/,/,/,/
O=C1C2CC=CCC2C(=O)N1c1nc2n(n1)C(c1ccccc1)CC(c1ccccc1)N2 (stereo not given),1.1,-6,-10,2,0,/,/,/,/
CCOC(=O)/C(C#N)=C\c1ccc(O)c(OC)c1,0.8,21,16,17,0,/,/,/,/
Cc1c(C(=O)Nc2ccc(F)cc2)c2ccccn2c1CCc1ccncc1,1,0,-6,5,13,24,27,2.7,-0.14
N#CC(C#N)=C1C=C2C=C(N3CCCCC3)CCC2CC1 (stereo not given),0.6,40,-14,51,170*,62*,62*,17*,67*
CCCn1c(O)c(N=Nc2ccc3ccccc3n2)c2ccccc21,0.9,10,10,-1,1,/,/,/,/
COc1cccc(-c2nc(N3CC(C)CC(C)C3)c3ccccc3n2)c1O (stereo not given),1.1,-6,-7,61,12,72*,46,-1.9,-4.9
CCCCN(C(=O)c1ccc(NC(=O)C(C)C)cc1)c1ccccc1,1,-3,-7,9,1,/,/,/,/
O=C(N/N=C/c1c[nH]c2ccccc12)c1cc(-c2ccc(-c3ccccc3)cc2)n[nH]1,1,-2,3,-2,-1,/,/,/,/
CC(=O)Oc1c(/C=C(\C#N)C(N)=O)[nH]c2ccccc12,0.6,39,29,200*,163*,-18,-1,132*,272*
O=C(Nc1ccc2c(c1)OCCO2)Nc1ccc2c(c1)OCO2,1,-3,-10,-1,0,/,/,/,/
CC(C)(C)c1ccc(OCCNC(=S)NC(=O)c2cccnc2)cc1,1.1,-7,-17,10,1,/,/,/,/
Cc1cccc(NC(=O)CSc2nc3nc4c(cc3c(=O)n2-c2ccccc2)CCCC4)c1,1,-3,-14,3,6,/,/,/,/
COc1ccc2cc(C(=O)NCC(=O)O)sc(=O)c2c1OC,1,-2,-13,6,1,/,/,/,/
CCOC(=O)c1sc2cc([N+](=O)[O-])cc(SCCO)c2c1N,0.8,15,4,82*,2,1,21,1.4,-0.69
COC(=O)c1cc(NC(=O)c2cccc(Cl)c2)c(=O)oc1/C=C/Nc1cc(C)cc(C)c1,0.6,43,48,135*,138*,0,-183,503*,612*
COc1ccc(NC(=S)NCc2cccn2C)cc1,1.1,-6,-9,75,3,1,12,-2.2,-4.4
N#C/C(=C/c1ccc(N2CCCCC2)o1)C(=O)Nc1ccc(Cl)cc1,0.9,11,-12,82*,45*,-48,-66,171*,118*
CCOc1ccccc1NC(=O)C(OC(=O)c1ccc(N(C)C)cc1)c1ccccc1 (stereo not given),1,2,-7,117*,5,38,63*,2.2,21
CCOc1nc(SCCOc2ccc(C)cc2)nc(N(C)C)n1,1,-4,-8,103*,3,5,25,-1.3,-0.14
SMILES,TNAP act hi DEA,TNAP inh hi DEA,TNAP inh no acc,ABCG2 inh,ABCB1 inh,ABCB1 single pt,ABCG2 single pt,IgMXP3 autofluor,CCRF-Adr fluor
O=C(COC(=O)c1cc(=O)[nH]c2ccccc12)Nc1nc(-c2ccccc2)cs1,1,-1,8,4,1,/,/,/,/
N#C/C(=C/c1ccc(N2CCCCC2)o1)C(=O)Nc1ccc2ccccc2c1,0.6,39,36,+,134*,-144,-90,397*,624*
CCCCCCCCNC(=O)c1cccnc1SCC(=O)Nc1ccccc1OC,1,-4,-58,92*,5,24,40,-1.7,-0.54
COCCn1c(SCc2csc(-c3ccccc3)n2)nc2ccccc21,1,1,-5,80,3,-13,5,15*,72*
O=C(O)c1ccc(N2C(=O)/C(=C/C=C/c3ccccc3)SC2=S)cc1,1,-4,6,-1,-1,/,/,/,/
CC12COC3(C(=O)Nc4ccc([N+](=O)[O-])cc4)CC1CCC32C (stereo not given),1,-2,-8,112*,3,3,40,-2.3,-4.5
CCc1cc(SC#N)ccc1N,1,2,-8,2,0,/,/,/,/
CCOC(=O)N1CCN(/C=C(\C#N)c2nc3ccccc3s2)CC1,1.1,-7,3,87*,64*,1,17,-0.99,15
CN1CCS/C1=C/C=C1\SC(=S)N(CC(=O)O)C1=O,0.6,43,41,0,0,/,/,/,/
O=C1C2C3C=CC(C3)C2C(=O)N1c1ccc2ccccc2n1 (stereo not given),1,-5,-10,0,0,/,/,/,/
C/C(=N/NC(=O)CNc1ccc(Cl)cc1C)c1ccc(C)cc1,1,-4,-10,22,2,/,/,/,/
O=C(Nc1cccc(Cl)c1)Nc1ccc2c(c1)OCO2,1,0,-9,74,1,10,18,8.7,12

# From PubChem BioAssay
